Screening data from PubChem BioAssay.
Hits are enriched below; roughly 1.8% of the tested compounds scored in any of these assays.
A3A deaminase: blocks human APOBEC3A ssDNA deamination; 330,000 compounds, 0.41% hits; inhibition, % at 20 µM; AID 493011; recombinant A3A, FAM/TAMRA ssDNA deamination fluorescence;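 active = at least 40% inhibition at 20 µM here, with at most 30% in a related deaminase screen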;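 also: plate controls were A3A with DMSO for no effect and wells lacking A3A enzyme for full effect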
PHOSPHO1 inh: PHOSPHO1 (human) inhibition. 290,000 compounds, 1.1% hits. AID 1565. inhibition, % at 13.3 µM. recombinant PHOSPHO1, absorbance phosphatase assay. Q8TCT1; in the data active = inhibition above about 60%
A3G deaminase: APOBEC3G (human) deaminase inhibition. 330,000 compounds, 0.28% hits. inhibition, % at 20 µM. recombinant A3G, ssDNA deamination FAM/TAMRA fluorescence;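 active = inhibition of at least 40% at 20 µM, with no more than 30% in the related APOBEC3A deaminase screen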;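 also: plate controls were DMSO wells with A3G for no effect and wells lacking A3G enzyme for full effect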
Target sequence (Q9HC16 whole entry, looked up): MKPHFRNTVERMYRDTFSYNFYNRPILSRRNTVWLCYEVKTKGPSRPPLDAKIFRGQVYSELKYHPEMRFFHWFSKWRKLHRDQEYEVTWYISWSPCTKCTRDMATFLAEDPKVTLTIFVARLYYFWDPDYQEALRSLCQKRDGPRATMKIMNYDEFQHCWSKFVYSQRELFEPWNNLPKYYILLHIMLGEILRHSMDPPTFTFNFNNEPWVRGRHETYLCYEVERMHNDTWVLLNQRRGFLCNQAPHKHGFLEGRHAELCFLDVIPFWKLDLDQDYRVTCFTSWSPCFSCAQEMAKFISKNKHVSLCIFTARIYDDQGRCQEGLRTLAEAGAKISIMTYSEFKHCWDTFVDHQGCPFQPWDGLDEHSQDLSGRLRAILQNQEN
Tb MetRS inh: blocks T. brucei methionyl-tRNA synthetase activity; purified T. brucei MetRS, ATP depletion, Kinase-Glo luminescence; 360,000 compounds, 0.4% hits; inhibition, % at 11.9 µM; AID 624268;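 active = inhibition above a per-plate cutoff of the control wells' mean inhibition plus 3 SD, cut at about 5.5% in these data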;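 also: 0% = DMSO wells median and 100% = median of wells with control inhibitor compound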
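Measured by: Kinase-Glo luciferase luminescence reporting remaining unconsumed ATP. Material: purified T. brucei MetRS enzyme. Doses: 11.9 µM compound single dose, 0.9% DMSO. Medium: HEPES buffer containing pyrophosphatase, BSA, spermine, DTT. Times: 15 min preincubation, 2 h reaction, all 25 °C. Reagent: methionine, ATP and bulk E. coli tRNA.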
pCIP destab: p/CIP protein destabilization; Q05BA5; F442A p/CIP-EGFP cells, EGFP fluorescence, 16 h; decrease of EGFP signal, % at 10 µM; 290,000 compounds, 0.01% hits;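 active = EGFP signal decrease of at least 30% at 10 µM or well 3 SD below plate mean, unless failing retest; inactive = the rest, including hits failing retest or dose response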
An asterisk follows results filed as active; · = no result given.

SMILES	A3A deaminase	PHOSPHO1 inh	A3G deaminase	Tb MetRS inh	pCIP destab
C=CCSC1=N/C(=C\C=C\c2ccco2)C(=O)S1	98	70*	85	0	0
COc1ccc(-c2n[nH]c(=S)n2/N=C/C=C\c2ccccc2OC)cc1	-2	66*	0	0	-8
S=C(Nc1cccc2ccccc12)N1CCN(c2ncccn2)CC1	-5	88*	11	-1	4
Cc1ccc2nc3n(c(=O)c2c1)-c1cc2ccccc2cc1C(=O)NC3Cc1ccccc1 (stereo not given)	·	·	·	0	·
NS(=O)(=O)c1ccc(NC(=O)COC(=O)c2ncc(Cl)c(Cl)c2Cl)cc1	-3	·	-5	0	·
Cc1ccc(-n2c(C)cc(/C=N/Nc3ccc([N+](=O)[O-])cn3)c2C)cc1	23	101*	7	0	-22
COc1cc(NC(=S)NCc2cccnc2)cc(OC)c1OC	-3	63*	2	0	-6
COc1ccccc1N1CCN(C2CCCN(C(=O)c3ccsc3)C2)CC1 (stereo not given)	-1	-6	5	0	-12
COc1ccc(S(=O)(=O)NC2CCCC2)c(Cl)c1Cl	2	7	-2	-1	-9
CC(/C=C(\NC(=O)c1ccccc1)C(=O)N=Nc1c(O)[nH]c2ccc(C)cc12)=C\c1ccccc1	-2	91*	-4	-1	-9
CCOc1cc(/C=C(\C#N)C(=O)Nc2ccccc2C(=O)O)ccc1OC(=O)c1ccc(C)cc1	·	-11	·	0	-10
COc1cc(/C=C2\SC(=S)N(Nc3ncc(C(F)(F)F)cc3Cl)C2=O)ccc1O	-3	73*	-7	0	-108
O=C(CSc1ncccc1-c1nc2ccccc2[nH]1)N1CCN(c2ccccc2F)CC1	-2	88*	-5	1	-15
CS(=O)(=O)N1CCc2cc(C(=O)Nc3ccccc3Cl)ccc21	-3	40	-9	-1	-29
CC(C)c1ccc(S(=O)(=O)N2CCN(CCC(=O)Nc3ccc(N(C)C)cc3)CC2)cc1	·	83*	·	-1	-9
C[C@@H]1CN([C@H](C)CO)C(=O)CCCn2cc(nn2)CO[C@H]1CN(C)S(=O)(=O)c1ccc(Oc2ccccc2)cc1	·	·	·	0	·
c1ccc(CCn2nnnc2CN2CCCc3ccccc32)cc1	-3	64*	-5	0	-9
O=C1NC(c2cccc3ccccc23)Nc2ccccc21 (stereo not given)	·	·	·	0	·
COc1ccc(C(=O)Nc2ccc(C(=O)N3CCCCC3C)cc2)c(OC)c1OC (stereo not given)	1	75*	3	0	-11
CCOc1ccc(/C=N/n2nnnc2N)cc1O	1	62*	8	0	-17
Cc1n[nH]c(=S)n1-c1ccccc1	-5	90*	-8	0	5
Cc1ccc(C)c(N2CCN(C3CCCC(C)C3)CC2)c1 (stereo not given)	-4	39	-11	-1	7
C/C(=N\O)C1CC(CC(=O)O)C1(C)C (stereo not given)	·	20	·	0	-6
Cc1csc(NC(=O)CSc2ncnc3ccccc23)n1	-2	63*	-7	0	-7
Cc1ccc(S(=O)(=O)NC(CC(C)C)C(=O)Oc2ccc3c4c(c(=O)oc3c2)CCC4)cc1 (stereo not given)	0	60*	-2	-1	-5
SMILES	A3A deaminase	PHOSPHO1 inh	A3G deaminase	Tb MetRS inh	pCIP destab
CCN(CC)S(=O)(=O)c1ccc2oc(C(=O)N3CCCCCC3)c(C)c2c1	-1	-40	-5	-1	38*
Cc1cccc(C(=O)OCC(=O)N2CCN(C(=O)c3ccco3)CC2)c1O	-2	·	-6	0	·
O=C(CNC(=O)c1cccc(F)c1)OCC(=O)N1CCN(C(=O)c2ccco2)CC1	-8	39	-7	-1	-3
CN(C)S(=O)(=O)c1ccc(N2CCCC2)c(C(=O)NNC(=O)COc2ccccc2F)c1	-4	·	-9	0	·
CCOc1ccccc1N(CC(=O)N1CCN(Cc2ccccc2)CC1)S(=O)(=O)c1ccccc1	·	·	·	0	·
COc1ccc(S(=O)(=O)NCCN2CCOCC2)cc1Br	-6	·	-7	-1	-3
O=C(Cn1cnc2ccccc21)Nc1cccc(S(=O)(=O)N2CCCC2)c1	4	·	-6	36*	·
